Test results from ChEMBL document CHEMBL1926574, “Synthesis and biological evaluation of a new series of 1,2,4-triazolo[1,5-a]-1,3,5-triazines as human A(2A) adenosine receptor antagonists with improved water solubility” (J Med Chem, 2011).

Columns and labels:
[1] = biological target: T1, Adenosine receptor A1 (Homo sapiens) (UniProt P30542); assay: Displacement of [3H]DPCPX from human adenosine A1 receptor expressed in HEK293 cells at 10 uM by scintillation counting; type: cell-based
T1 sequence (whole entry): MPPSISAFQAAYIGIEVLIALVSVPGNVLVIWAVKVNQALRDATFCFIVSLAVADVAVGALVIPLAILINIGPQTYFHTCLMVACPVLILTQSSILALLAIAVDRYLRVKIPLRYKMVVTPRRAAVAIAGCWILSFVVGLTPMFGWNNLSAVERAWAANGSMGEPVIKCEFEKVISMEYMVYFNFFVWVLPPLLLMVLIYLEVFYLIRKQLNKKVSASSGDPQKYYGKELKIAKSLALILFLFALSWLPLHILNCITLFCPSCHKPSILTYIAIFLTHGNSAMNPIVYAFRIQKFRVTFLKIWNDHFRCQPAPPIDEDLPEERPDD

[2] = biological target: T2, Adenosine receptor A3 (Homo sapiens) (UniProt P0DMS8); assay: Displacement of [I125]I-AB-MECA from human adenosine A3 receptor expressed in CHO cells at 10 uM by scintillation counting; type: cell-based
T2 sequence (whole entry): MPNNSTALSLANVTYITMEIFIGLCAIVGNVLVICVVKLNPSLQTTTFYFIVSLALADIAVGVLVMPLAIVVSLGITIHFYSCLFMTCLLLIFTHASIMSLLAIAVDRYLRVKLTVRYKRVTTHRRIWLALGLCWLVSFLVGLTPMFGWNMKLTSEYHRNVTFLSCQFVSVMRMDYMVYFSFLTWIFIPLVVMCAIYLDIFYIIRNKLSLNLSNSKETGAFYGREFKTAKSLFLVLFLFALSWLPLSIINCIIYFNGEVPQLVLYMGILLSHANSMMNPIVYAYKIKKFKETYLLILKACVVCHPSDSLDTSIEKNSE

Adenosine receptor A2a = Adenosine receptor A2a (Homo sapiens, UniProt P29274); assay: Displacement of [3H]ZM241385 from human adenosine A2A receptor expressed in HEK293 cells by scintillation counting; type: cell-based
Adenosine receptor A2a, sequence (P29274 whole entry): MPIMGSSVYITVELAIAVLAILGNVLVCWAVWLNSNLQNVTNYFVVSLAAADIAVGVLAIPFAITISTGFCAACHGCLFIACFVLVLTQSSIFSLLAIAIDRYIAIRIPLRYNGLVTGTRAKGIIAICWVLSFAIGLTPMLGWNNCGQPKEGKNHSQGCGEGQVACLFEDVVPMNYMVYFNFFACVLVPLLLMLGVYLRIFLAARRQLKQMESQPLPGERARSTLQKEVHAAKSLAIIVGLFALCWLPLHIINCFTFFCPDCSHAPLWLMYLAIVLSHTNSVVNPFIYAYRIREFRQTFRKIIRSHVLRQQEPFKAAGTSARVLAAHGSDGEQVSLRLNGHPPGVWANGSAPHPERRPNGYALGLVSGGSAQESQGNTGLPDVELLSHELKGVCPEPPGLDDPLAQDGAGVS

Adenosine receptor A2b = biological target: T3, Adenosine receptor A2b (Homo sapiens, UniProt P29275); assay: Antagonist activity at human recombinant adenosine A2B receptor expressed in CHO cells assessed as inhibition of NECA-stimulated adenylyl cyclase activity; type: functional, cell-based
T3 sequence (P29275 whole entry): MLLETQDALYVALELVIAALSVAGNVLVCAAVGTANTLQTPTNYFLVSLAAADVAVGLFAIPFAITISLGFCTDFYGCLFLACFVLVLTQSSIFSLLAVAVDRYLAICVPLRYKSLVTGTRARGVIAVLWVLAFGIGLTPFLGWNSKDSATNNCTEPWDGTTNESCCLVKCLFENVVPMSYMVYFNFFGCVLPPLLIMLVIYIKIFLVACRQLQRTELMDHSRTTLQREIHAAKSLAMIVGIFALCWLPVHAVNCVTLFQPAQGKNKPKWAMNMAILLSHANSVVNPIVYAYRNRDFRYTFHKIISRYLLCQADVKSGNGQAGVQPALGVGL
How it was run: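 Membranes from CHO cells stably expressing the hA2B receptor were incubated 20 min with about 150,000 cpm [α-32P]ATP, without EGTA and NaCl. The read-out was antagonist concentration-dependent inhibition of NECA-stimulated adenylyl cyclase. IC50 was calculated with the Hill equation.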

Homo sapiens = species: Homo sapiens; assay: Selectivity ratio of Ki for human adenosine A1 receptor to Ki for human adenosine A2A receptor
Adenosine receptor A1 = biological target: T4, Adenosine receptor A1 (Homo sapiens, UniProt P30542); assay: Displacement of [3H]DPCPX from human adenosine A1 receptor expressed in HEK293 cells by scintillation counting; type: cell-based
T4 sequence (P30542 whole entry): T1 sequence (whole entry)

SMILES	Activity [1] [%]	Activity [2] [%]	Ki (Adenosine receptor A2a) [nM]	IC50 (Adenosine receptor A2b) [nM]	Ratio Ki (Homo sapiens)	Ki (Adenosine receptor A1) [nM]
O=C(Nc1nc(O)nc2nc(-c3ccco3)nn12)c1ccccc1	34.4	75.9	1750	> 100000		
Nc1nc(N2CCN(Cc3ccccc3)CC2)nc2nc(-c3ccco3)nn12		71.9	20.6	> 30000	47.5	978
Nc1nc(N2CCNCC2)nc2nc(-c3ccco3)nn12	28.6	29.9	153	> 30000		
Nc1nc(N2CCCC2)nc2nc(-c3ccco3)nn12		75	59.1	> 30000	33	1940
CC(C)(C)OC(=O)NCCOCCOCCNc1nc(N)n2nc(-c3ccco3)nc2n1		74	17.8	> 10000	89	1580
Nc1nc(N2CCN(Cc3ccc(Cl)cc3)CC2)nc2nc(-c3ccco3)nn12		66.8	102	> 30000	2.1	220
CC(C)(C)OC(=O)NCCCNc1nc(N)n2nc(-c3ccco3)nc2n1		77.3	38.6	20600	9	344
CC(C)(C)OC(=O)NCC1CCC(CNc2nc(N)n3nc(-c4ccco4)nc3n2)CC1 (stereo unspecified)		75.5	69.7	7140	56	3890
CCCCC(=O)N1CCN(c2nc(N)n3nc(-c4ccco4)nc3n2)CC1	10.8	56.2	124	> 100000		
COC(=O)CCC(=O)N1CCN(c2nc(N)n3nc(-c4ccco4)nc3n2)CC1	19.4	37.2	66.2	> 100000		
Nc1nc(NC(=O)c2ccccc2)n2nc(-c3ccco3)nc2n1		67.2	44.1	7060	40	1800
CC(C)(C)C(=O)N1CCN(c2nc(N)n3nc(-c4ccco4)nc3n2)CC1	38.7	32.3	58.4	> 100000		
O=C(Nc1nc(Oc2ccccc2)nc2nc(-c3ccco3)nn12)c1ccccc1	26.2	32.3	1000	> 10000		
CC(C)(C)OC(=O)NCCCCCNc1nc(N)n2nc(-c3ccco3)nc2n1		68.6	44.7	> 10000	21.5	963
NCCNc1nc(N)n2nc(-c3ccco3)nc2n1	35.8	30.8	567	> 100000		
Nc1nc(N2CCN(C(=O)c3cccc4ccccc34)CC2)nc2nc(-c3ccco3)nn12	4.9	31.1	7680	> 100000		
Nc1nc(N2CCN(C(=O)C(c3ccccc3)c3ccccc3)CC2)nc2nc(-c3ccco3)nn12		40.6	92.9	> 100000	80	7470
Nc1nc(N2CCN(C(=O)c3ccccc3)CC2)nc2nc(-c3ccco3)nn12	27.7	22.6	348	> 100000		
NCCCCCNc1nc(N)n2nc(-c3ccco3)nc2n1		49.9	90.1	> 10000	33	2950
Nc1nc(N2CCN(C(=O)Cc3ccccc3)CC2)nc2nc(-c3ccco3)nn12		64.5	94.8	> 100000	37	3510
Nc1nc(N)n2nc(-c3ccco3)nc2n1		36.4	160	11100	9	1410
Nc1nc(N2CCN(Cc3ccc(F)cc3)CC2)nc2nc(-c3ccco3)nn12		71.3	52.3	> 10000	12.5	655
